High-throughput results: PubChem, several laboratories
The sample as a whole holds a higher share of hits than the screen did.
Redox H2O2 prof: compounds producing H2O2 with reducing agent – biochemical, NIH compound library profiling, artefact control for MLSCN library redox annotation, primary screen | DTT-dependent redox cycling H2O2, phenol red/HRP absorbance; 100% = 100 µM peroxide control, 0% = buffer | activation, % at 10 µM | 0.03% of 200,000 active;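 active means activation of at least 50% relative to the plate's high and low controls in the primary single-dose screen; inactive means activation below 50%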;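 further: compound incubated with DTT at 0.8 mM final as the reducing agent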
T cruzi repl: blocks replication of Trypanosoma cruzi | T. cruzi beta-gal in NIH3T3, luminescence, 90 h | inhibition, % (test concentration not listed) | 1.4% of 300,000 active | AID 1885;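 active means mean inhibition across valid replicates above about 55%, limit read from the data; inconclusive means mean below that limit but half or more replicates reach it; inactive means mean below it, under half of replicates reach it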;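 further: signal also drops with host cell toxicity which is not excluded here; 0% = plate median of DMSO wells and 100% = zero luminescence signal; higher percent means less beta-gal luminescence so fewer parasites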
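System – NIH/3T3 host cells with β-galactosidase reporter T. cruzi · Doses – single 50 nL compound addition per well in DMSO · Reagent – 5000 T. cruzi trypomastigotes/well · Medium – Low-serum DMEM with 2% FBS · Timing – ≥90 h infection period, 3 h prior cell attachment · Evaluation – parasite load inhibition, % · Technique – GalScreen luminescence, 60 min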
Lmaj promast: Leishmania major promastigote growth inhibition. Leishmania major promastigotes, resazurin fluorescence viability. inhibition, % at 10 µM. 9% of 200,000 active; in the data active means inhibition above about 50%;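 further: promastigotes grown with compound for 44 hours at 28 °C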
MPTP block: inhibitors of mitochondrial permeability transition pore; AID 602449; isolated mouse mitochondria, Ca2+ swelling absorbance, 30 min; inhibition, % at 10 µM; 1.4% of 360,000 active;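 active means inhibition of 50% or more, scaled per plate between neutral and stimulator controls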;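 further: 0% = DMSO wells given calcium and 100% = 1 mM EGTA wells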
Hep lipid drop: hepatic lipid droplet formation modulation; AML12 mouse hepatocytes, oleate lipid droplets, BODIPY imaging; 0.4% of 240,000 active; inhibition, % at 6.5 µM; AID 1656;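 active means lipid droplet intensity inhibited by at least 50%, with more than 500 cells counted; inconclusive means wells with under 300 cells, treated as cytotoxic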
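Test system: AML12 mouse liver cells; schedule: overnight exposure; technique: high-content imaging of BODIPY-stained droplets and DAPI nuclei; read-out: % inhibition of corrected integrated BODIPY droplet signal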
Active calls of the source: *; ? = inconclusive; / = no result shown.

SMILES	Redox H2O2 prof	T cruzi repl	Lmaj promast	MPTP block	Hep lipid drop
CCn1c(SCc2ccccc2)nnc1-c1ccc(S(=O)(=O)N2CCCCC2)cc1	2	31	99*	8	/
CCOc1ccc(NC(C)C(=O)N/N=C/c2ccc([N+](=O)[O-])cc2)cc1 (centres undefined)	0	-10	-5	/	-2
C[C@@H]1CN(C2CCN(Cc3nc(C(c4ccccc4)c4ccccc4)no3)CC2)C[C@H](C)O1	-1	26	85*	-1	9
COc1ccc(C(=O)C2CCCN(Cc3cnc(N4CCOCC4)s3)C2)cc1F (centres undefined)	/	38	/	2	7
O=C(NC(=S)NCCc1ccccc1)C1CCCCC1	0	13	88*	0	-8
Cc1cc(N2CCCC2)nc2ccc(NC(=S)NCCCOC(C)C)cc12	0	41	93*	1	-4
CCN1CCN(CCNC(=O)c2ccc3c(c2)N(Cc2ccc(F)cc2)C(=O)/C(=C/c2ccccc2)S3)CC1	-1	54	101*	-3	6
CSCCC(NC(=O)c1ccco1)C(=O)N1CC=C(c2ccccc2)CC1 (centres undefined)	/	-1	/	0	9
COC(=O)C1=C(C)NC2=C(C(=O)CCC2)C1c1ccc(-c2ccsc2C(=O)OC)o1 (centres undefined)	/	4	/	1	-3
COc1ccc(-c2csc(C(C#N)=C(O)CSc3nccn3C)n2)cc1OC	/	/	/	1	/
S=c1[nH]nc(-c2c[nH]c3ccccc23)o1	/	-4	/	-1	-5
CCC(Sc1nc2cc(OC)c(OC)cc2c(=O)n1CCc1ccc(OC)c(OC)c1)C(=O)NCCOC (centres undefined)	-1	4	80*	0	6
CN(CCOc1ccccc1)CC(=O)Nc1ccc(S(=O)(=O)N2CCCC2)cc1	/	57*	/	2	3
COc1ccccc1NC(=O)Nc1cccnc1	-1	/	-4	-1	-3
Cc1ccc(C(O)c2ncc(-c3ccccc3C(F)(F)F)[nH]2)cc1F (centres undefined)	/	/	/	5	/
CC(C)(CO)NCc1cccc(OCc2ccc(Cl)cc2)c1	0	28	31	0	-26
Cc1sc(-c2c(C#N)c(N)nc3c2CCCCCC3)cc1[N+](=O)[O-]	/	14	/	2	/
CC1(C)NC(=O)N(CC(=O)N2CCN(S(=O)(=O)c3ccccc3C(F)(F)F)CC2)C1=O	/	/	/	0	/
Oc1ccccc1Nc1nc(NCc2ccco2)c2ccccc2n1	/	15	/	27	0
O=C(NCC(c1cccnc1)N1CCN(c2ccc(F)cc2)CC1)c1ccco1 (centres undefined)	0	60*	72*	-1	2
O=C(O)c1cccc(NC2=C(Cl)C(=O)c3ccccc3C2=O)c1	2	64*	66*	4	0
CCOc1cc(CNCCN2CCOCC2)ccc1OCc1ccccc1Cl	-2	56*	98*	1	-10
Cc1[nH]n(-c2ccccc2)c(=O)c1/C=N/N1C(=O)c2cccc3cccc(c23)C1=O	0	-13	59*	-5	-5
O=C(NCC1CCCO1)c1cc2cc(Cl)ccc2[nH]1 (centres undefined)	/	1	/	0	5
COc1ccc([N+](=O)[O-])cc1N(CC(O)CN1C(=O)NC(C)(C)C1=O)S(=O)(=O)c1ccccc1 (centres undefined)	/	-3	/	0	1
SMILES	Redox H2O2 prof	T cruzi repl	Lmaj promast	MPTP block	Hep lipid drop
O=C1NC(c2ccccc2)=C(c2ccc3ccccc3n2)C(c2ccc(F)cc2)N1 (centres undefined)	0	8	38	4	-8
Fc1ccc(-c2cc3nc4c(c(N5CCOCC5)n3n2)CCCC4)cc1	-1	27	22	3	/
CCC(C)n1c(=S)[nH]c2c(sc3ccc([N+](=O)[O-])cc32)c1=O (centres undefined)	0	-11	7	37	-18
Cc1ccc(Cn2ccc(NC(=O)c3nc4ncccn4n3)n2)cc1	1	0	51*	-2	1
CCN(CC)CCN(Cc1cc2ccc(C)cc2[nH]c1=O)C(=S)Nc1ccccc1C(=O)OC	0	36	7	-1	-3
CCN(CC(=O)Nc1ccc(NC(C)=O)cc1)C(=O)c1ccc(Sc2nncn2C)c([N+](=O)[O-])c1	/	/	/	0	/
CCCCCCCCNC(=O)c1cccnc1SCC(=O)Nc1ccc(OC)cc1OC	0	28	86*	11	6
CCN(CC)S(=O)(=O)c1ccc(NC(=O)c2ccc(Sc3nncn3C)c([N+](=O)[O-])c2)cc1	1	-25	-4	0	1
CCCN(CCC)CCCNC(=S)Nc1ccc2nc(N3CCCC3)cc(C)c2c1	0	59*	87*	1	3
Cn1ncc2c(=O)[nH]nnc21	/	/	/	0	/
CCCNC(=O)C1CCN(c2cc(-c3ccccc3)nc3ncnn23)CC1	1	-5	-2	2	-11
CC(C)(C)c1ccccc1OCCOCCSc1ncccn1	0	28	97*	0	5
O=C(O)c1nc(-c2ccccc2)c(C(=O)NC2CC2)[nH]1	/	/	/	-1	/
Cc1c(O)nc2sc3ccccc3n2c1=O	/	-5	/	/	-1
Cc1ccc2cc(C(c3nnnn3C3CCCC3)N(Cc3ccccc3)Cc3ccco3)c(=O)[nH]c2c1 (centres undefined)	0	10	80*	0	/
O=C(CCNc1ccc(F)cc1)c1cc2ccccc2o1	0	73*	2	2	4
c1ccc(-n2ncc3c(NCCN4CCCCC4)ncnc32)cc1	0	-1	98*	1	/
COc1cccc(CCN2CCC(CNS(=O)(=O)c3cc(-c4cc(C)no4)ccc3OC)CC2)c1	/	22	/	4	-6
CCOC(=O)C1CCN(CC(O)COc2ccc(C(=O)CC)cc2)CC1 (centres undefined)	-4	15	94*	2	-2
CC(C)Cn1c(/C=C/c2ccccc2)nc2ccccc21	0	-2	46	2	23
CC1=Nc2nc(N3CCCCC3)c(C#N)c3c4c(nc(c23)N1)N(c1ccc(C(C)C)cc1)C(=O)C4	0	12	59*	11	-34
Cc1ccc(-n2nnnc2CNC(=O)c2ccc([N+](=O)[O-])o2)cc1C	/	57*	/	-1	/
C[n+]1ccc(/C=C/c2ccc(Br)cc2)cc1	-5	32	86*	4	/
CC(C)(C)C(=O)N1CCN(C(=O)c2ccco2)CC1	/	11	/	0	-23
C=CCN1C=C(C(C)=O)C(=O)CC1	/	/	/	2	/
O=C(CNC(=O)C1(c2ccccc2)CC1)Nc1ccc(F)c(F)c1	/	0	/	-1	/
CC(C)Cn1c(N2CCN(CC(=O)Nc3ccc(Cl)cc3)CC2)nc2ccccc21	0	42	86*	-1	2
